Reference: publication PMC10546485 (Journal of medicinal chemistry, 2022)

How the values were obtained:
[1] = system: mouse opioid μ receptor expressed in CHO cell lines; test: In vitro competitive radioligand binding assay, MOR; conditions: ratio of Ki values
How it was run: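 CHO membranes (30 μg) expressing mouse μ or κ, or human δ, opioid receptor were incubated with radioligand and varied test compound in TME (pH 7.4) for 1.5 h at 30 °C, then filtered. Nonspecific binding was defined with 5 μM naltrexone, U50,488 or SNC80.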

[2] = biological target: human δ opioid receptor expressed in CHO cell lines (Homo sapiens, UniProt P41143); test: In vitro competitive radioligand binding assay, DOR; conditions: ratio of Ki values
[3] = biological target: DOR (DOR-CHO membrane protein) (Homo sapiens, UniProt P41143); test: DOR [35S]-GTPγS functional assay; type: biochemical
[4] = system: patients; conditions: long-term study; cited from earlier work
[5] = male rats, after oral administration; cited from earlier work
[6] = system: gastrointestinal transit; conditions: MNTX intraperitoneally, morphine 5 mg/kg s.c.; cited from earlier work
[7] = system: male Swiss Webster mice; test: Carmine red dye assay; type: in vivo, mouse; conditions: test compound 10 mg/kg oral gavage, morphine 5 mg/kg
How it was run: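 Male Swiss Webster mice (5–8 wk, 25–35 g), 5–6 per group, housed singly. Test compound 10 mg/kg or vehicle given p.o. 5 min before morphine 5 mg/kg injection. Twenty min after morphine, 0.2 mL 6% carmine red in 0.5% CMC/ddH₂O given p.o. Time to first red pellet recorded, 6 h cut-off. One-way ANOVA with corrected Dunnett test.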

[8] = system: CYP3A4; conditions: cited from earlier work

Sequence of human δ opioid receptor expressed in CHO cell lines (P41143 whole entry): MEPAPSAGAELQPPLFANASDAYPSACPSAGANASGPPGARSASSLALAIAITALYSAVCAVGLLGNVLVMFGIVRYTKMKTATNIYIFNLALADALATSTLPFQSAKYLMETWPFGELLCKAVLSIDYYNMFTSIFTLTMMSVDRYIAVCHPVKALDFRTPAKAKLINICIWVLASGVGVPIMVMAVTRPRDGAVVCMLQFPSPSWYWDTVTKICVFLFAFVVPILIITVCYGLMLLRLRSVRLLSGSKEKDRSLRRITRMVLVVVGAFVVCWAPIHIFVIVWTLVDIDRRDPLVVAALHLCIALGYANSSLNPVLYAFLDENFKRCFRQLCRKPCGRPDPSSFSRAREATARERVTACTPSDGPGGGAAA
Sequence of DOR (DOR-CHO membrane protein) (P41143 whole entry): as above

Q: For O=C(Cc1cc[nH]n1)N[C@H]1CC[C@@]2(O)[C@H]3Cc4ccc(O)c5c4[C@@]2(CCN3CC2CC2)[C@H]1O5 [Compound 2, 17-Cyclopropylmethyl-3,14β-dihydroxy-4,5α-epoxy-6α-(3′-pyrazolylacetamido)morphinan], which “selectivity for the MOR over both the KOR and DOR” value [1] is on record?
A: Its value is “at least a hundred-fold”.

Q: Which “selectivity for the MOR over both the KOR and DOR” value [1] does the source give for O=C(Cc1cn[nH]c1)N[C@H]1CC[C@@]2(O)[C@H]3Cc4ccc(O)c5c4[C@@]2(CCN3CC2CC2)[C@H]1O5 [Compound 5, 17-Cyclopropylmethyl-3,14β-dihydroxy-4,5α-epoxy-6α-(4′-pyrazolylacetamido)morphinan] here?
A: Its value is “at least a hundred-fold”.

Q: For O=C(Cc1cc[nH]n1)N[C@@H]1CC[C@@]2(O)[C@H]3Cc4ccc(O)c5c4[C@@]2(CCN3CC2CC2)[C@H]1O5 [Compound 14, 17-Cyclopropylmethyl-3,14β-d/hydroxy-4,5α-epoxy-6β-(3′-pyrazolylacetamldo)morphinan], which δ/μ selectivity [2] is on record?
A: Its δ/μ selectivity is “hundreds-fold”.

Q: For O=C(CCc1cc[nH]n1)N[C@@H]1CC[C@@]2(O)[C@H]3Cc4ccc(O)c5c4[C@@]2(CCN3CC2CC2)[C@H]1O5 [Compound 15], which δ/μ selectivity [2] is on record?
A: Its δ/μ selectivity is “hundreds-fold”.

Q: Which EC50 [3] does the source give for O=C(N[C@@H]1CC[C@@]2(O)[C@H]3Cc4ccc(O)c5c4[C@@]2(CCN3CC2CC2)[C@H]1O5)c1cnc[nH]1 [Compound 19, 17-Cyclopropylmethyl-3,14β-dlhydroxy-4,5α-epoxy-6β-(5′-imldazolylcarboxamldo)morphinan] here?
A: Its EC50 is 19.1 ± 5.91 nM.

Q: Which δ/μ selectivity [2] does the source give for O=C(N[C@@H]1CC[C@@]2(O)[C@H]3Cc4ccc(O)c5c4[C@@]2(CCN3CC2CC2)[C@H]1O5)c1ncc[nH]1 [Compound 22, 17-Cyclopropylmethyl-3,14β-dihydroxy-4,5α-epoxy-6β-(2′-imidazolylcarboxamido)morphinan] here?
A: Its δ/μ selectivity is “hundreds-fold”.

Q: Which δ/μ selectivity [2] does the source give for O=C(Cc1ncc[nH]1)N[C@@H]1CC[C@@]2(O)[C@H]3Cc4ccc(O)c5c4[C@@]2(CCN3CC2CC2)[C@H]1O5 [Compound 23, 17-Cyclopropylmethyl-3,14β-dihydroxy-4,5α-epoxy-6β-(2′-imidazolylacetamido)morphinan] here?
A: The δ/μ selectivity was “hundreds-fold”.

Q: Which “cardiac-related adverse event, share of patients” value [4] does the source give for C[N@+]1(CC2CC2)CC[C@]23c4c5ccc(O)c4O[C@H]2C(=O)CC[C@@]3(O)[C@H]1C5 [MNTX, methylnaltrexone] here?
A: Its value is “less than 1%”.

Q: And the oral bioavailability [5]?
A: The oral bioavailability was < 1%.

Q: What about the “block of the antitransit effects of morphine” value [6] of the same molecule?
A: The value was “effective”.

Q: And the “reversal of the inhibitory effects of morphine on GI motility” value [7]?
A: Its value is “no blockage was observed”.

Q: For CC(C)(NC(=O)C1=C(O)[C@@H]2Oc3c(O)ccc4c3[C@@]23CCN(CC2CC2)[C@H](C4)[C@]3(O)C1)c1nc(-c2ccccc2)no1 [naldemedine], which “substrate of CYP3A4” value [8] is on record?
A: Its value is “substrates”.

Q: Which “substrate of CYP3A4” value [8] does the source give for C=CCN1CC[C@]23c4c5ccc(O)c4O[C@H]2[C@@H](OCCOCCOCCOCCOCCOCCOCCOC)CC[C@@]3(O)[C@H]1C5 [naloxegol] here?
A: The value was “substrates”.
